What was measured:
[1] = molecular target: Proto-oncogene tyrosine-protein kinase receptor Ret (Homo sapiens) (UniProt P07949); assay: Inhibition of N-terminal GST-tagged human RET cytoplasmic domain (658 to 1114 residues) expressed in baculovirus expression system at 1 uM using FAM-labeled peptide as substrate after 10 mins by mobility shift assay relative to control
In short: (§1)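 Caliper mobility-shift kinase assay. Kinase in kinase base buffer was preincubated with compound for 10 min at room temperature. FAM-labelled peptide and ATP at Km were then added, and the reaction ran at 28 °C until quenched with buffer. Screening concentration was 1 µM. Percent inhibition = (max − conversion)/(max − min) × 100, with DMSO as max and a low control as min.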

[2] = molecular target: High affinity nerve growth factor receptor (Homo sapiens) (UniProt P04629); assay: Inhibition of N-terminal GST-tagged human TRKA cytoplasmic domain (436 to 790 residues) expressed in baculovirus expression system at 1 uM using FAM-labeled peptide as substrate after 10 mins by mobility shift assay relative to control; in short: as §1
[3] = molecular target: Receptor tyrosine-protein kinase erbB-2 (Homo sapiens) (UniProt P04626); assay: Inhibition of N-terminal His-tagged human HER2 cytoplasmic domain (676 to 1255 residues) expressed in baculovirus expression system at 1 uM using FAM-labeled peptide as substrate after 10 mins by mobility shift assay relative to control; in short: as §1
[4] = molecular target: Vascular endothelial growth factor receptor 3 (Homo sapiens) (UniProt P35916); assay: Inhibition of recombinant human GST-tagged FLT4 cytoplasmic domain (800 to 1297 residues) expressed in baculovirus expression system at 1 uM using FAM-labeled peptide as substrate after 10 mins by mobility shift assay relative to control; in short: as §1
Vascular endothelial growth factor receptor 3 (Homo sapiens), sequence (P35916 whole entry, the tested form may be a part): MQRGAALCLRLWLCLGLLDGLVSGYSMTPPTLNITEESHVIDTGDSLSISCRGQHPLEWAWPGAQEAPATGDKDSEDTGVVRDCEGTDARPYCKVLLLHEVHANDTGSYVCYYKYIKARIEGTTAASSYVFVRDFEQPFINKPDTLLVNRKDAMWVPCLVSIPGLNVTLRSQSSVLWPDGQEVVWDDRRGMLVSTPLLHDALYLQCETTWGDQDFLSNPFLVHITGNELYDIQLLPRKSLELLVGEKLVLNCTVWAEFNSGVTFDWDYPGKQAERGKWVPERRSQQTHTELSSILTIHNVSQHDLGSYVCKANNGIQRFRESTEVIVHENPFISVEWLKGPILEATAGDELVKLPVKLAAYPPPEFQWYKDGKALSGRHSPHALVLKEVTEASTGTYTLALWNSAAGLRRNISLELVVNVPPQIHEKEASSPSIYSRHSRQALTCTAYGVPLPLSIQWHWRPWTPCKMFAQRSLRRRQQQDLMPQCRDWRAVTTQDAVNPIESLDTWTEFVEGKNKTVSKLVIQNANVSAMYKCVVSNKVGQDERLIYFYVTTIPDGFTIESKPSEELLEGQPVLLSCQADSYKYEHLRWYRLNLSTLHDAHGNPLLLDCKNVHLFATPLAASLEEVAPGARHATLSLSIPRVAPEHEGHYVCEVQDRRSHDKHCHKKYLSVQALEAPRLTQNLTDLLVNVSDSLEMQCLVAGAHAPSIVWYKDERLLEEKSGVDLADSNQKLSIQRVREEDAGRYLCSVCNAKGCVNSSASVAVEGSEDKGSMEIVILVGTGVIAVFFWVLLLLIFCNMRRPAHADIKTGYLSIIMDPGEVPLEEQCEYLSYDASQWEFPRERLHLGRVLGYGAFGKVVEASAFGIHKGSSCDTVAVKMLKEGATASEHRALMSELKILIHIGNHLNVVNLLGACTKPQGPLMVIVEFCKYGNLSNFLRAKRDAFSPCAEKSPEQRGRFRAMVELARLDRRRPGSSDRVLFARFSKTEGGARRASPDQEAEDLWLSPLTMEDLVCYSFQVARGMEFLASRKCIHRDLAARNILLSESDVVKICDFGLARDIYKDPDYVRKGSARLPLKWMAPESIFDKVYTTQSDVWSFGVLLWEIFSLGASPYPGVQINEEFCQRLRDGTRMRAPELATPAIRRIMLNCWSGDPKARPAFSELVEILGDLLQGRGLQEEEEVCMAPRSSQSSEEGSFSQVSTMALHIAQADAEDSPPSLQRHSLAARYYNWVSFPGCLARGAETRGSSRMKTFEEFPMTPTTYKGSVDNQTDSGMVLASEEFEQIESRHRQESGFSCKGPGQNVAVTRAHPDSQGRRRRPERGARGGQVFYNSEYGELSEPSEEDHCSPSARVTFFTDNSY

[5] = molecular target: Fibroblast growth factor receptor 1 (Homo sapiens) (UniProt P11362); assay: Inhibition of N-terminal GST-tagged human FGFR1 cytoplasmic domain (398 to 822 residues) expressed in baculovirus expression system at 1 uM using FAM-labeled peptide as substrate after 10 mins by mobility shift assay relative to control; in short: as §1
[6] = molecular target: Platelet-derived growth factor receptor beta (Homo sapiens) (UniProt P09619); assay: Inhibition of N-terminal GST-tagged human PDGFRbeta cytoplasmic domain (557 to 1106 residues) expressed in baculovirus expression system at 1 uM using FAM-labeled peptide as substrate after 10 mins by mobility shift assay relative to control; in short: as §1
Platelet-derived growth factor receptor beta (Homo sapiens), sequence (P09619 whole entry, the tested form may be a part): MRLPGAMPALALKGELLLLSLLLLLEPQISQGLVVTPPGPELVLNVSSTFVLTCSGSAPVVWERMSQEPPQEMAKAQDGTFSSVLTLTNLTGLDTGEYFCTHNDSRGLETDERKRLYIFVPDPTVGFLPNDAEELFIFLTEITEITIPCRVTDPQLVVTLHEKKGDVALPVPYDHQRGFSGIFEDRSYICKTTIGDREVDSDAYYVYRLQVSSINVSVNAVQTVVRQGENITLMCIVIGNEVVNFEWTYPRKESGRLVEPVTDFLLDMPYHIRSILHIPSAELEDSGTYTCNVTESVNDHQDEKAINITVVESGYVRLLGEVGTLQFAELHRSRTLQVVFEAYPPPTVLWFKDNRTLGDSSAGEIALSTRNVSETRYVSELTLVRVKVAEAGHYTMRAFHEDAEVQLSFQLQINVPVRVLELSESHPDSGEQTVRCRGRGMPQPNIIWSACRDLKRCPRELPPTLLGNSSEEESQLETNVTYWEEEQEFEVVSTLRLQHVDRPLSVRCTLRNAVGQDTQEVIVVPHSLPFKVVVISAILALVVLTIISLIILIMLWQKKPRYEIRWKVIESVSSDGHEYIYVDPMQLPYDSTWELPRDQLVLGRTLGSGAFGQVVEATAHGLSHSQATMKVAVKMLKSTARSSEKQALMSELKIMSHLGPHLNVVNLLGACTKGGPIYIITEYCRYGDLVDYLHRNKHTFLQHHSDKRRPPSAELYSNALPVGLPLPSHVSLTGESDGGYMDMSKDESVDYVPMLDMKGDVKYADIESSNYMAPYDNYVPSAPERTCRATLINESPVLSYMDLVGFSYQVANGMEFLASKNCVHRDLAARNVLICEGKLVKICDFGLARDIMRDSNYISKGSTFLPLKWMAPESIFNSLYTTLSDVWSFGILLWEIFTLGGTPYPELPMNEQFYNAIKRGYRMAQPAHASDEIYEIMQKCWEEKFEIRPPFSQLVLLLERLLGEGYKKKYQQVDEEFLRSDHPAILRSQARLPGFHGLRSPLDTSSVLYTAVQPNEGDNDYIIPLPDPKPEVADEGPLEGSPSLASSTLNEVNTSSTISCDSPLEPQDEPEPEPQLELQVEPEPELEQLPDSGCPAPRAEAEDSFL

[7] = molecular target: Serine/threonine-protein kinase PAK 2 (Homo sapiens) (UniProt Q13177); assay: Inhibition of human N-terminal GST-tagged full length PAK2 (1 to 524 residues) expressed in baculovirus expression system at 1 uM using FAM-labeled peptide as substrate after 10 mins by mobility shift assay relative to control; in short: as §1
Serine/threonine-protein kinase PAK 2 (Homo sapiens), sequence (Q13177 whole entry, the tested form may be a part): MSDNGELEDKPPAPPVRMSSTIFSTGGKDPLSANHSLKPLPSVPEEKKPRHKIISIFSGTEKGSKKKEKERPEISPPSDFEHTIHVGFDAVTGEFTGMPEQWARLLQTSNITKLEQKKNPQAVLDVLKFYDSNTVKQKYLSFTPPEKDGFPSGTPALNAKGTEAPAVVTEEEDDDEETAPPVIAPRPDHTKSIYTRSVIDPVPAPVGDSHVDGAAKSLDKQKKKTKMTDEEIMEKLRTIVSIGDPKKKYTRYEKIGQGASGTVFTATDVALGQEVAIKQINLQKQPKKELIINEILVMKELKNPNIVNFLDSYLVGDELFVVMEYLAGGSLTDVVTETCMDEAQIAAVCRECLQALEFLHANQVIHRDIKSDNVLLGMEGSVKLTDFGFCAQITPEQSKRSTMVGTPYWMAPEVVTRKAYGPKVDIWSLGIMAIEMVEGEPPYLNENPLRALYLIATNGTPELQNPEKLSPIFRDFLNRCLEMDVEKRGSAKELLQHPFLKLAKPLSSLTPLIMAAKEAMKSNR

[8] = molecular target: Receptor-type tyrosine-protein kinase FLT3 (Homo sapiens) (UniProt P36888); assay: Inhibition of human N-terminal GST-tagged FLT3 cytoplasmic domain (564 to 993 residues) expressed in baculovirus expression system at 1 uM using FAM-labeled peptide as substrate after 10 mins by mobility shift assay relative to control; in short: as §1
[9] = molecular target: Vascular endothelial growth factor receptor 1 (Homo sapiens) (UniProt P17948); assay: Inhibition of recombinant human GST-tagged FLT1 cytoplasmic domain (781 to 1338 residues) expressed in baculovirus expression system at 1 uM using FAM-labeled peptide as substrate after 10 mins by mobility shift assay relative to control; in short: as §1
[10] = molecular target: Insulin-like growth factor 1 receptor (Homo sapiens) (UniProt P08069); assay: Inhibition of human His-tagged IGF1R cytoplasmic domain (960 to 1397 residues) expressed in baculovirus expression system at 1 uM using FAM-labeled peptide as substrate after 10 mins by mobility shift assay relative to control; in short: as §1
[11] = molecular target: Serine/threonine-protein kinase B-raf (Homo sapiens) (UniProt P15056); assay: Inhibition of recombinant human GST-tagged full length BRAF expressed in baculovirus expression system at 1 uM using FAM-labeled peptide as substrate after 10 mins by mobility shift assay relative to control; in short: as §1
Serine/threonine-protein kinase B-raf (Homo sapiens), sequence (P15056 whole entry, the tested form may be a part): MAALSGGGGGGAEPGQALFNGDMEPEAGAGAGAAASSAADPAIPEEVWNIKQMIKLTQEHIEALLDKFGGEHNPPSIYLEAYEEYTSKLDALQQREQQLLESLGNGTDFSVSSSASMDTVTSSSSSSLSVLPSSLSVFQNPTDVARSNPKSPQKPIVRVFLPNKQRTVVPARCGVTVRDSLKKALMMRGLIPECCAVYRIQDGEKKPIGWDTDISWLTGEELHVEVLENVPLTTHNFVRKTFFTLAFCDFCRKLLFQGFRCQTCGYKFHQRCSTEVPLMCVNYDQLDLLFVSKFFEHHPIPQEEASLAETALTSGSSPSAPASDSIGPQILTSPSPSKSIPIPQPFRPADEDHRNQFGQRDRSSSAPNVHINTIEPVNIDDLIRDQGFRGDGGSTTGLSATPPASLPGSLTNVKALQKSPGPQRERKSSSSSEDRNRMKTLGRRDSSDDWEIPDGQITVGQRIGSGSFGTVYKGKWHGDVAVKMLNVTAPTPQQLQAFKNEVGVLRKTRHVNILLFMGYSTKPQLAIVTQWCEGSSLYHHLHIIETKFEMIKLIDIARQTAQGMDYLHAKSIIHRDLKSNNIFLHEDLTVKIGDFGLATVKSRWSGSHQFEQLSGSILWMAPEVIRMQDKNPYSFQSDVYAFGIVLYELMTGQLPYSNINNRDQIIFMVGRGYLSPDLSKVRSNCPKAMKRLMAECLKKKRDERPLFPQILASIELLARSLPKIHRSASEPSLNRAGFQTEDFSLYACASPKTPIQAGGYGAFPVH

[12] = molecular target: T1, Aurora kinase A (Homo sapiens) (UniProt O14965); assay: Inhibition of human N-terminal GST-tagged AURA (1 to 403 residues) expressed in baculovirus expression system at 1 uM using FAM-labeled peptide as substrate after 10 mins by mobility shift assay relative to control; in short: as §1
T1 sequence (whole entry): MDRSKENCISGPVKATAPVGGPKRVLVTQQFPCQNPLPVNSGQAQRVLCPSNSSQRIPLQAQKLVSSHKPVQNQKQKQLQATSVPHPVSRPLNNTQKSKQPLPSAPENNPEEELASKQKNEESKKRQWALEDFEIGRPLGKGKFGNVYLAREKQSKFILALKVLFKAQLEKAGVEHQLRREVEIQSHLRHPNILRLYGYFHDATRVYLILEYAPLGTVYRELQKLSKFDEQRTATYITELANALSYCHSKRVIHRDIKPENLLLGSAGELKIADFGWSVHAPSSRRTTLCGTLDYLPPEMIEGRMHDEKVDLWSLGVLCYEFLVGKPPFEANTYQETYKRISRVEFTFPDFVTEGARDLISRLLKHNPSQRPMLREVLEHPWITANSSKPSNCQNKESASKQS

[13] = molecular target: T2, Mitogen-activated protein kinase kinase kinase kinase 2 (Homo sapiens) (UniProt Q12851); assay: Inhibition of human N-terminal GST-tagged full length MAP4K2 (1 to 820 residues) expressed in baculovirus expression system at 1 uM using FAM-labeled peptide as substrate after 10 mins by mobility shift assay relative to control; in short: as §1
T2 sequence (whole entry): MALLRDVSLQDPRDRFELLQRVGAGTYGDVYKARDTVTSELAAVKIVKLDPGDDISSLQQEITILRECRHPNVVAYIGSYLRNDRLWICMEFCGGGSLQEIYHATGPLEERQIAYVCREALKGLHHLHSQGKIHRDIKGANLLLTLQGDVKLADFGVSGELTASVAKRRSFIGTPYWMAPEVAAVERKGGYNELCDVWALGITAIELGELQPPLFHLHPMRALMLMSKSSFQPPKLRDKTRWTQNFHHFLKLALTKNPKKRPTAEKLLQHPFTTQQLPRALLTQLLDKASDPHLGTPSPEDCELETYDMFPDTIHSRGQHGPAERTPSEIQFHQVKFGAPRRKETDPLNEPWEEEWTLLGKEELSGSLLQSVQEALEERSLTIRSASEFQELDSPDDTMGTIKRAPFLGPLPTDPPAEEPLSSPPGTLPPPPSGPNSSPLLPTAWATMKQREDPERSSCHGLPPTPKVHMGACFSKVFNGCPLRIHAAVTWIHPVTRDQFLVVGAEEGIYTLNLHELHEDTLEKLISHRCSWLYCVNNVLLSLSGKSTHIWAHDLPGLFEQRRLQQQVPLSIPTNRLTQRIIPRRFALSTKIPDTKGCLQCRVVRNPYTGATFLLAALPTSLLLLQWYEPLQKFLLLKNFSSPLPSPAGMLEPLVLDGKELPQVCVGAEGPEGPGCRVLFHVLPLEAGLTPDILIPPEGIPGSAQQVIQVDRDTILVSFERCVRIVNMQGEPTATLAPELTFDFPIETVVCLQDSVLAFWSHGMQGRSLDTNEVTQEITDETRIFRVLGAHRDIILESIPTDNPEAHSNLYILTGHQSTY

Proto-oncogene tyrosine-protein kinase receptor Ret (Homo sapiens), sequence (P07949 whole entry, the tested form may be a part): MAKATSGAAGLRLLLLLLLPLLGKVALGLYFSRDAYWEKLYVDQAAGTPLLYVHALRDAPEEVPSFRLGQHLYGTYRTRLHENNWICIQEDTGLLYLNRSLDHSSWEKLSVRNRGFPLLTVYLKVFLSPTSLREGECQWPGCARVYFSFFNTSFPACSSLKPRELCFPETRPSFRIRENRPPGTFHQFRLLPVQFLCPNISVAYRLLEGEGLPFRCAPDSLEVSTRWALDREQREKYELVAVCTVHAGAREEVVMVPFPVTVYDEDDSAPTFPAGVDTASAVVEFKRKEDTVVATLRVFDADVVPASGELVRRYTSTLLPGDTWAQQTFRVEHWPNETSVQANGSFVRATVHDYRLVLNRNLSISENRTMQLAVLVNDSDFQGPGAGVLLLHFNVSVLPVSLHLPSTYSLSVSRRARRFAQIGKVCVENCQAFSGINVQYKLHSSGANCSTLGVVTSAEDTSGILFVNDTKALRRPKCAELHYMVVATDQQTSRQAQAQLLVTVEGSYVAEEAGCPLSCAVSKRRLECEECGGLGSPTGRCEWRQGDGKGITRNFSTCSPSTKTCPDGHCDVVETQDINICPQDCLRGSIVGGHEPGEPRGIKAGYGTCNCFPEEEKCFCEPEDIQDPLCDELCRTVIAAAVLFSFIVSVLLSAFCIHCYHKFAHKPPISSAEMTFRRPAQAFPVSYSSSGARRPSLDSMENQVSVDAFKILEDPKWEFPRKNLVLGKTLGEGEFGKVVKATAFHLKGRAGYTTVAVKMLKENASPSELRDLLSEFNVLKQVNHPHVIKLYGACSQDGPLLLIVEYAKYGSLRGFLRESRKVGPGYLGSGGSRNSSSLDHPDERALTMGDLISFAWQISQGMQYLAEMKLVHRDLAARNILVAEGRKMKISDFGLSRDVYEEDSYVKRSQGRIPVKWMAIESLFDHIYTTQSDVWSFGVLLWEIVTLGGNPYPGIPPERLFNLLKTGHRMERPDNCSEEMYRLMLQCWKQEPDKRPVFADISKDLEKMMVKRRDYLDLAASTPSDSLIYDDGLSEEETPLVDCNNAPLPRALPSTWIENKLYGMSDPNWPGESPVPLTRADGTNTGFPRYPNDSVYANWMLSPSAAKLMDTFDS

SMILES | inhibition [1] [%] | inhibition [2] [%] | inhibition [3] [%] | inhibition [4] [%] | inhibition [5] [%] | inhibition [6] [%] | inhibition [7] [%] | inhibition [8] [%] | inhibition [9] [%] | inhibition [10] [%] | inhibition [11] [%] | inhibition [12] [%] | inhibition [13] [%]
COc1cccc(Nc2cc(NC(=O)CCCC(=O)O)ncn2)c1 | 7.7 | 18.8 | -1.9 | 29.4 | 24 | 10.3 | 18.9 | 10.5 | 11.8 | 10.1 | 11.3 | 19.8 | 10.5
O=C(O)CCCC(=O)Nc1cc(Nc2cccc(Cl)c2)ncn1 | 16.8 | 9.6 | 57.3 | 29.4 | 13.5 | 74.1 | 16.9 | 35.5 | 12.3 | 13.2 | 79.3 | 8.7 | 9.2
CCOC(=O)c1ccc(Nc2cc(NC(=O)CCCC(=O)O)ncn2)cc1 | 10.4 | 8.4 | 4.9 | 28.2 | 5.6 | 24.2 | 15.7 | 11.5 | 2.9 | 9.2 | 12.7 | 17.3 | 5.5
O=C(O)CCCC(=O)Nc1cc(N2CCOCC2)ncn1 | 8.5 | 6 | -1.5 | 9.5 | 5.6 | 10 | 9.4 | 16.4 | -9.5 | 4 | 16.7 | 49 | 3.3
COc1ccc(Nc2cc(NC(=O)c3ccccc3)ncn2)cc1 | 2.9 | 5.6 | 55.8 | 21.6 | -1.6 | 29.4 | 13.4 | 6.9 | 2.3 | 5.3 | 16.6 | 2.6 | -3.2
COc1cccc(Nc2cc(Nc3cc(OC)ccc3OC)ncn2)c1 | 16.3 | 6.8 | -4.2 | 47.3 | 4.8 | 30.4 | 4.7 | 59.1 | 18.1 | 6.3 | 47.5 | 52.3 | 5.4
